Results as given in ChEMBL document CHEMBL3244390, “New antiarrhythmic agents. 1. Primary alpha-amino anilides” (J Med Chem, 1979).

Key:
Mus musculus [1] = test: Antiarrhythmic activity in Swiss albino mouse assessed as protection against chloroform-induced fibrillation at 100 mg/kg, sc relative to control; assay type: functional, Heart; details: route subcutaneous
Outline: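 Mice (18–25 g) were dosed and exposed to CHCl3 vapor 20 min later until respiration ceased. Presence or absence of ventricular fibrillation was judged through the opened thorax, and protection was scored as the fraction of animals free of fibrillation. A preliminary 100 mg/kg dose was used to estimate doses for the full screen.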

Mus musculus [2] = test: Toxicity in Swiss albino mouse assessed as induction of ataxia at 100 mg/kg, sc relative to control; assay type: organism-based; parameters: dose 100 mg/kg, route subcutaneous; details: in vivo
Outline: (§1)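 Single preliminary dose of 100 mg/kg. Mice (18–25 g) were watched for overt CNS toxicity signs, including convulsions, ataxia and loss of righting reflex, during the 20 min between treatment and exposure to CHCl3 vapor.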

Mus musculus [3] = test: Toxicity in Swiss albino mouse assessed as induction of convulsions at 100 mg/kg, sc relative to control; assay type: organism-based; parameters: dose 100 mg/kg, route subcutaneous; details: in vivo; outline: as §1
Mus musculus [4] = test: Toxicity in Swiss albino mouse assessed as induction of loss of righting reflex at 100 mg/kg, sc relative to control; assay type: organism-based; parameters: dose 100 mg/kg, route subcutaneous; details: in vivo; outline: as §1
Mus musculus [5] = test: Antiarrhythmic activity in sc dosed Swiss albino mouse assessed as protection against chloroform-induced fibrillation relative to control; assay type: functional; details: Heart
Outline: (§2)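 Mice (18–25 g) were dosed and observed for signs of toxicity. Twenty minutes after dosing they were exposed to CHCl3 vapor until respiration ceased, and ventricular fibrillation was scored by inspecting the opened thorax.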

Mus musculus [6] = test: Antiarrhythmic activity in sc dosed Swiss albino mouse assessed as protection against chloroform-induced fibrillation relative to lidocaine; assay type: functional, Heart; outline: as §2
Canis familiaris [7] = test: Antiarrhythmic activity in coronary ligated dog assessed as reduction of ventricular ectopic beats to <5% of total ventricular beats at 0.5 mg/kg, iv measured for 5 mins relative to control; assay type: functional, Canis lupus familiaris, Heart; parameters: scale not given: the % may be the effect or the level left
Canis familiaris [8] = test: Antiarrhythmic activity in coronary ligated dog assessed as reduction of mean arterial blood pressure at 0.5 mg/kg, iv measured for 5 mins relative to control; assay type: functional, Canis lupus familiaris, Artery
Canis familiaris [9] = test: Antiarrhythmic activity in coronary ligated dog assessed as reduction of ventricular rates at 0.5 mg/kg, iv measured for 5 mins relative to control; assay type: functional, Canis lupus familiaris, Heart
Canis familiaris [10] = test: Antiarrhythmic activity in iv dosed coronary ligated dog assessed as concentration required to reduce ventricular ectopic beats to <5% of total ventricular beats measured for 5 mins; assay type: functional, Canis lupus familiaris, Heart
Outline: (§3)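 Clearing was defined as less than 5% ectopic beats for 5 min, and the infusion was shut off at clearing or when toxicity appeared. Doses are in mmol/kg, reported as means with standard deviations over the experiments.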

Canis familiaris [11] = test: Toxicity in iv dosed coronary ligated dog assessed as concentration required to cause convulsions; assay type: organism-based, Canis lupus familiaris; details: in vivo; outline: as §3
Canis familiaris [12] = test: Toxicity in iv dosed coronary ligated dog assessed as concentration required to cause mortality measured 87 mins after end of infusion; assay type: organism-based, Canis lupus familiaris; details: in vivo, 1.45 h
Outline: (§4)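 Dogs with ventricular arrhythmias from coronary artery ligation (Harris method) received drug by infusion, with the ectopic beat incidence monitored. Clearing was defined as less than 5% ectopic beats for 5 min. Infusion was stopped at clearing or when toxicity was observed. The dose was recorded at the time of the endpoint. Mortality was noted, including death after the end of infusion.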

[13] = Half life in dog; assay type: ADME, organism-based, Canis lupus familiaris; details: in vivo
Canis familiaris [14] = test: Toxicity in iv dosed coronary ligated dog assessed as concentration required to cause mortality; assay type: organism-based, Canis lupus familiaris; details: in vivo; outline: as §4
[15] = Oral bioavailability in dog; assay type: ADME, organism-based, Canis lupus familiaris; details: in vivo
[16] = Half life in human; assay type: ADME, organism-based; details: in vivo

| Structure (SMILES) | Activity (Mus musculus [1]) | Activity (Mus musculus [2]) | Activity (Mus musculus [3]) | Activity (Mus musculus [4]) | ED50 (Mus musculus [5]) | Ratio ED50 (Mus musculus [6]) | Activity (Canis familiaris [7]) | Activity (Canis familiaris [8]) | Activity (Canis familiaris [9]) | Activity (Canis familiaris [10]) | Activity (Canis familiaris [11]) | Activity (Canis familiaris [12]) | half-life [13] | Activity (Canis familiaris [14]) | bioavailability [15] | half-life [16] |
| --- | --- | --- | --- | --- | --- | --- | --- | --- | --- | --- | --- | --- | --- | --- | --- | --- |
| Cc1cc(C)c(NC(=O)CN)c(C)c1.Cl | 10% | 100% | 80% | 0% | 790 µmol/kg | 0.3 | – | – | – | – | – | – | – | – | – | – |
| Cc1cccc(C)c1NC(=O)CN.Cl | 10% | 0% | 0% | 0% | 900 µmol/kg | 0.3 | 0% | 85 Torr | 123 bpm | 0.48 mmol/kg | 0.48 mmol/kg | 0.56 mmol/kg | 3.7 h | – | – | – |
| Cc1cccc(C)c1NC(=O)C(N)c1ccccc1.Cl (stereo unspecified) | 80% | 100% | 100% | 100% | 220 µmol/kg | 1.2 | – | – | – | – | – | – | – | – | – | – |
| CCc1cccc(CC)c1NC(=O)C(N)CC.Cl (stereo unspecified) | 100% | 100% | 100% | 0% | 230 µmol/kg | 1.2 | – | – | – | – | – | – | – | – | – | – |
| CCc1cccc(CC)c1NC(=O)C(C)N.Cl (stereo unspecified) | 20% | 100% | 10% | 0% | 530 µmol/kg | 0.5 | 2% | 140 Torr | 124 bpm | 0.26 mmol/kg | 0.23 mmol/kg | – | – | 0.45 mmol/kg | – | – |
| Cc1cccc(C)c1NC(=O)[C@@H](C)N.Cl | 10% | 70% | 0% | 0% | 930 µmol/kg | 0.3 | 0% | 105 Torr | 123 bpm | 0.31 mmol/kg | 0.21 mmol/kg | – | – | – | – | – |
| CCC(N)C(=O)Nc1c(C)cccc1C.Cl (stereo unspecified) | – | – | – | – | – | – | – | – | – | – | – | – | 1.5 h | – | – | – |
| CCc1cccc(CC)c1NC(=O)CN.Cl | 10% | 100% | 0% | 0% | 1200 µmol/kg | 0.2 | – | – | – | – | – | – | – | – | – | – |
| CCc1cccc(C)c1NC(=O)CN.Cl | 20% | 100% | 0% | 0% | 1300 µmol/kg | 0.2 | – | – | – | – | – | – | – | – | – | – |
| Cc1cccc(C)c1NC(=O)[C@H](C)N.Cl | 0% | 0% | 0% | 0% | 3100 µmol/kg | 0.1 | 0% | 85 Torr | 99 bpm | 0.11 mmol/kg | – | – | – | – | – | – |
| CCN(CC)CC(=O)Nc1c(C)cccc1C.Cl | 100% | 100% | 100% | 100% | 260 µmol/kg | – | 4% | 101 Torr | 133 bpm | 0.21 mmol/kg | 0.27 mmol/kg | – | – | – | – | – |
| Cc1cccc(C)c1NC(=O)C(C)N.Cl (racemic) [TOCAINIDE HYDROCHLORIDE] | 20% | 10% | 0% | 0% | 1300 µmol/kg | 0.2 | 2% | 108 Torr | 148 bpm | 0.32 mmol/kg | 0.3 mmol/kg | – | 4.7 h | – | 80% | 11 h |
